Reference: paper PMC3508427 (The British journal of nutrition, 2009)

How the values were obtained:
[1] = Plasma pharmacokinetics of total flavanones; assay type: in vivo, human; conditions: fruit or juice
Procedure, shortened: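 Randomised cross-over in twenty volunteers on a flavonoid-avoidance diet, given single orange juice (300 g) or fruit portions. Drinking withheld 1·5 h and eating 4 h. Heparinised blood taken at 15, 30, 45 min and 1–48 h, centrifuged, and ascorbate added (final 1 mM). Plasma (pH 5·0) hydrolysed with β-glucuronidase and sulfatase for 2 h at 37°C. Total naringenin and hesperetin measured by C18 SPE and reversed-phase HPLC.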

[2] = cited from earlier work
[3] = cited from earlier work; remark: listed apart in the source
[4] = assay type: in vivo, human; conditions: orange juice, n 129, linear model
Procedure, shortened: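 Extended cohort of 129 subjects given a single 300 g orange juice dose. Urine collected as 24 h fractions: the day before, then for 48 h after, into bottles holding 1 g ascorbic acid. Volumes recorded. Urine (pH 5·0) hydrolysed with β-glucuronidase (10 000 units) and sulfatase (1000 units) for 2 h at 37°C, with galangin as internal standard. Measured by C18 SPE and HPLC, expressed as % of flavanone dose.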

SMILES	time of major peak in plasma profile [1]	time to peak plasma concentration [2]	mean urinary yield [3] [%]	decrease in urinary excretion between the ages of 20 and 80 years [4] [%]
O=C1C[C@@H](c2ccc(O)cc2)Oc2cc(O)cc(O)c21 [naringenin]	about 6 h			
C[C@@H]1O[C@@H](OC[C@H]2O[C@@H](Oc3c(-c4ccc(O)c(O)c4)oc4cc(O)cc(O)c4c3=O)[C@H](O)[C@@H](O)[C@@H]2O)[C@H](O)[C@H](O)[C@H]1O [rutin, quercetin rutinoside]		about 6 h		
C[C@@H]1O[C@@H](O[C@H]2[C@H](Oc3cc(O)c4c(c3)O[C@H](c3ccc(O)cc3)CC4=O)O[C@H](CO)[C@@H](O)[C@@H]2O)[C@H](O)[C@H](O)[C@H]1O [naringin]		about 6 h	> 8	
OC[C@H]1O[C@@H](Oc2cc3c(O)cc(O)cc3[o+]c2-c2ccc(O)cc2)[C@H](O)[C@@H](O)[C@@H]1O [pelargondin-3-glucoside]		about 1 h		
COc1ccc([C@@H]2CC(=O)c3c(O)cc(O)cc3O2)cc1O [hesperetin]	about 6 h			4
COc1ccc([C@@H]2CC(=O)c3c(O)cc(O[C@@H]4O[C@H](CO[C@@H]5O[C@@H](C)[C@H](O)[C@@H](O)[C@H]5O)[C@@H](O)[C@H](O)[C@H]4O)cc3O2)cc1O [hesperidin, 7-O-rutinoside of hesperetin]		about 6 h	> 8	
